Bioassay records as filed in PubChem BioAssay.
This is a sample that favours compounds with a hit; in the whole collection about 2.6% have one here.
VLA-4 inh – inhibition in a human VLA-4 binding assay. inhibition, % (about 7 µM as worked out from the volumes in the protocol). VLA-4 expressing cells, ligand binding flow cytometry. hit rate 0.2% among 330,000; in the data active = inhibition above about 50%
Rce1 inh – yeast Ras-converting enzyme inhibition; Q03530; yeast membranes, quenched prenylated peptide cleavage fluorescence; calls only; hit rate 0.27% among 290,000;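 active = fall in fluorescence gain of 50% or more versus controls, with final raw signal at or below 3038400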;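 note: plate controls were neutral control wells for no effect and wells lacking membranes for full effect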
Platelet DG rel – platelet dense granule release activity | hit rate 0.22% among 300,000 | inhibition, %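 (compounds screened at 7.5 µM in platelet-rich plasma)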 | human platelet-rich plasma, SFLLRN dense granule ATP release, luminescence;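 active = mean replicate score, as percent of positive control, at or above 50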
TAAR1 agonist – human TAAR1 agonism | Q96RJ0 | CHO RD-HGA16 TAAR1, Fluo-8 calcium fluorescence; vehicle wells 0%, saturating PEA agonist 100% | activation, % at 3 µM | hit rate 0.99% among 360,000;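 active = activation above the mean activation of all test compounds in the run plus 3 SD, cut at about 38% in these data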
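System: CHO-derived RD-HGA16 cells with stable Gα16 and human TAAR1 / Times: 17-24 h plating, Fluo-8 75 min 37 °C, 30 min RT / Technique: calcium-sensitive Fluo-8 signal, excitation 470-495, emission 515-575 nm / Measure: % activation relative to PEA EC100 response / Benchmarks: DMSO and PEA EC100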
TAAR1 antag – human TAAR1 antagonism; AID 624466; CHO RD-HGA16 TAAR1, Fluo-8 calcium fluorescence, antagonist; Q96RJ0; hit rate 1.5% among 360,000; inhibition, % at 3 µM;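 active = inhibition above a per-plate cutoff, the mean inhibition of test compounds on that plate plus 3 SD, cut at about 49% in these data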;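 note: 0% = DMSO plus EC80 beta-PEA response and 100% = DMSO alone without agonist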
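Test system: RD-HGA16 CHO cells with stable hTAAR1 and Gα16 / Probe or stimulus: EC80 β-phenethylamine stimulus / Times: seeding 17-24 h prior, 75-min 37 °C, 30-min RT dye loading / Detection: Fluo-8 calcium-sensitive fluorescence / Read-out basis: % inhibition scaled between DMSO and EC80 PEA controls / Repeats: singlicate, one well per test compound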
* = called active by the depositor; i = inactive; / = no result given; + = active, no number.

SMILES	VLA-4 inh	Rce1 inh	Platelet DG rel	TAAR1 agonist	TAAR1 antag
C=CCC[C@@H](Cc1ccc(F)cc1)C(=O)OC[C@@H](Cc1c[nH]c2ccccc12)NC(=O)[C@@H](CC=C)CC(=O)NCCO	2	/	/	7	36
COc1ccc(S(=O)(=O)n2nc(OC(=O)c3ccncc3)cc2N)cc1	/	i	-5	5	1
Cc1cccnc1NC(=O)c1nn(C)c2c1CS(=O)(=O)c1ccccc1-2	17	i	5	4	-16
COCCNc1nc(NCc2cccs2)nc2ccsc12	/	/	/	122*	104*
CCOc1cccc(-c2c(C(=O)N/N=C/c3ccc(C)o3)nnn2-c2nonc2N)c1	14	i	25	62*	24
COc1ccc(-c2cc(NC=O)c3ncc(-c4cccc(OC)c4)n3c2)cc1	/	/	/	9	59*
COc1ccccc1CC(Cc1nc2ccccc2[nH]1)c1nc2ccccc2[nH]1 (centres undefined)	36	i	2	3	-6
Cc1nn(CCC(=O)O)c2nc(-c3cccnc3)cc(C(F)(F)F)c12	1	+	-1	6	13
COc1cccc(CN2CCC(C(=O)NC(C)c3cccc4ccccc34)CC2)c1 (centres undefined)	/	/	/	4	-19
CN(c1ccccc1)c1ccc(/C=N/NC(=O)CC#N)cc1	14	+	-14	-1	-15
COc1ccc2oc(C(=O)OCC(=O)Nc3ccc(C)c(S(=O)(=O)N4CCOCC4)c3)c(C)c2c1	/	/	/	-2	-11
Cn1cc(S(=O)(=O)N2CCCC2)cc1C(=O)N1CCN(c2cccc(Cl)c2)CC1	-11	i	59*	4	-8
Cc1cc(N2CCC(C)CC2)nc(SCC(=O)c2ccccc2)n1	0	i	2	20	54*
CCOc1ccc(-c2nc(CCl)cs2)cc1OC	4	+	2	-2	1
CC(=O)Nc1ccc(Nc2nc(-c3cc4ccccc4oc3=O)cs2)cc1	-15	i	22	11	55*
Nc1nc2c(ncn2[C@@H]2O[C@H](C(=O)NCC(c3ccccc3)c3ccccc3)[C@@H](O)[C@H]2O)c(=O)[nH]1	/	/	/	1	-11
COC(=O)C1=CN(c2ccc(N3CCOCC3)cc2)C(N)=C(C#N)C1c1cccc(F)c1 (centres undefined)	/	/	/	0	-2
COc1ccc2c(c1)c1ncn(CCN3CCCC3)c(=O)c1n2C	31	+	-1	2	-1
CCOC(=O)CSc1nc2nc(Cl)c(Cl)nc2[nH]1	/	/	/	9	-8
Cc1ccc2c(C)c(C(=O)N(Cc3ccc(F)cc3)C3CCS(=O)(=O)C3)oc2c1 (centres undefined)	-6	+	-16	4	-11
c1ccc(CNc2nc(NCCc3ccncc3)c3sccc3n2)cc1	/	/	/	125*	106*
C=C1[C@@H](O)[C@@H]2O[C@]3(CC[C@H](/C=C/[C@@H](C)[C@@H]4CC(C)=CC5(O[C@H](C[C@@](C)(O)C(=O)OC)CC[C@H]5O)O4)O3)CC[C@H]2O[C@@H]1[C@@H](O)C[C@H](C)[C@H]1OC2(CCCCO2)CC[C@H]1C (some centres undefined)	36	/	/	/	/
COc1ccc(OC)c(NC(=O)CS(=O)(=O)Cc2nc(-c3ccccc3C)oc2C)c1	3	i	51*	0	-9
O=c1c(-c2nnc(SCc3ccc(Cl)c(Cl)c3)o2)cccn1Cc1ccccc1	5	+	-2	5	3
C[C@H](NC(=O)c1nc[nH]c1C(=O)NCc1ccc(CNC(=O)OC(C)(C)C)cc1)C(=O)OCc1ccccc1	-7	/	/	21	82*
SMILES	VLA-4 inh	Rce1 inh	Platelet DG rel	TAAR1 agonist	TAAR1 antag
CC(=O)N(CCc1ccccc1)Cc1cc2ccc(C)c(C)c2[nH]c1=O	7	i	-6	41*	11
COc1ccc(-c2n[nH]c(C)c2-c2ccc(Cl)cc2)c(O)c1OC	9	i	0	19	54*
CCc1ccc(NC(=O)Nc2ccc3c(c2)N(C)C(=O)CS3)cc1	41	i	17	6	49*
COc1cc(/C=N/NC(=S)Nc2cccc(S(=O)(=O)N(C)C)c2)ccc1O	5	i	-42	10	15
CCN(CC)CCNC(=O)c1cc2c(=O)n(C)c3ccccc3c2s1	4	+	0	3	-4
O=C(Nc1ccc(C(=O)O)cc1)/C(=C\C=C\c1ccccc1)NC(=O)c1ccccc1Br	-4	i	-4	2	59*
COc1cc(CNCCc2ccccc2)cc(Cl)c1OCc1ccccc1	9	i	4	40*	39
CC/C(C)=N\N=C\c1c(O)n(CC)c2cc(C3=NNC(=O)CC3)ccc12	-6	i	75*	/	/
Fc1cccc(CCN2CCNC[C@@H]2Cc2ccccc2)c1	15	i	0	29	-16
CCOc1ccc(NC(=O)CN(C)C(=O)C2CCN(C(=O)c3ccc(Cl)cc3)CC2)cc1OCC	-2	/	/	-1	-9
CC1CCCC(NC(=O)COC(=O)[C@@H](NC(=O)c2ccc(F)cc2)C(C)C)C1C (some centres undefined)	-6	/	/	3	-6
Cc1cc2c(c(=O)o1)[C@@]1(C(=O)N(C)c3ccccc31)C1=C(CC(C)(C)CC1=O)O2	/	/	/	14	-19
O=C(OCCNc1nc(-c2ccccc2)nc2ccccc12)c1cccnc1	2	i	3	8	41
COc1cccc(-c2nc(-c3ccc(C(=O)O)cc3)no2)c1	2	i	50*	6	-4
COCCCN1C(=O)C(CC(=O)NC(c2ccccc2)c2ccccc2)CC(C(=O)N(C(C)C)C(C)C)=C1C (centres undefined)	/	/	/	-2	-13
CCCN1C(=O)C(=O)c2cc(C)ccc21	17	/	/	0	4
CCc1ccc(Nc2n[n+](-c3ccccc3)c(-c3ccc(N(CC)CC)cc3)s2)cc1	i	i	1	50*	50*
CCN(CC)C(=O)[C@H]1C[C@@H]2[C@H](C[C@@H](c3ccccc3)[C@H]1C)N(c1ccc(F)cc1)C(=O)N2C/C=C(\C)CCC=C(C)C	/	/	/	-1	-15
CCCOc1ccc(C(=O)CCC(=O)OCC(=O)N2CCN(S(=O)(=O)c3ccc(C)cc3C)CC2)cc1	/	/	/	3	22
O=C(NC(=S)NNC(=O)c1ccccc1O)c1cccc([N+](=O)[O-])c1	31	i	-6	16	-12
Cc1cccc(CNC(=O)Nc2nnc([C@H]3C[C@H](O)[C@@H](CO)O3)s2)c1	/	/	/	4	-19
CC(C)=CCc1c(O)cc2oc3c(CC=C(C)C)c(O)c(O)c(CC=C(C)C)c3c(=O)c2c1O	15	i	-2	4	58*
COCC(=O)N1C[C@H](C)[C@H](OC)CN(C)C(=O)c2cc(NC(=O)Nc3cccc(F)c3)ccc2OC[C@@H]1C	/	/	/	1	-16
CCOc1ccc(N(C)c2ccc(/C=C3/SC(=S)NC3=O)cc2)cc1	-142	i	7	24	59*
CCCOC(=O)c1cccc(Nc2nc(-c3cccnc3)nc3ccccc23)c1	-2	/	-5	11	62*
C=CCNc1ncnc2c1ncn2[C@H]1CN(CCc2ccccc2)C[C@@H](CO)O1	/	/	/	38*	-18
CCOC(=O)c1c(C)[nH]c(C(=O)N2CCN(c3ccc(OC)cc3)CC2)c1C	3	i	-2	0	1
